bCat KO growth: primary screen for growth suppressors in beta-catenin knockout HCT116 cells (colon tumor, human); HCT116 beta-catenin knockout viability, CellTiter-Glo, 60 h; active compounds read low; viability, % at 10 µM; 140,000 compounds, 1.5% hits; AID 818, 2007;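 active = viability at or under a set limit, the compound median less 4 SD, cut at about 6% in these data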;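 note: 0% = Hyamine 1622 control at 20 µM and 100% = untreated cell control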
PTEN del growth: growth suppression of PTEN-null HCT116, primary screen, cell-based, CellTiter-Glo | AID 827, 2007 | viability, % at 10 µM | HCT116 PTEN-null viability, 60 h; active compounds read low | 140,000 compounds, 1.2% hits;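 active = viability at or below a set limit, 4 SD under the median of all tested compounds, cut at about 3.7% in these data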;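 note: PTEN knockout HCT116 line with beta catenin targeted HCT116 as companion control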
Autophagy HCS: autophagy modulators in MEF cells, primary screen, imaging, high-content, MEF GFP-LC3; MEF GFP-LC3 puncta imaging; test concentration mostly 10 µM; AID 463193, 2010; calls only at 10 µM (by protocol); 190,000 compounds, 0.98% hits;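 active = percentage of spot-positive cells more than 3 SD above its plate mean, without a fluorescence outlier flag or 80% toxicity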;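 note: spot-positive cell cutoff set from DMSO-treated cells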
Lmaj promast: Leishmania major promastigote growth inhibition, primary screen | Leishmania major promastigotes, resazurin fluorescence viability | inhibition, % at 10 µM | 200,000 compounds, 9% hits | AID 1063, 2008; in the data active = inhibition above about 50%;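 note: promastigotes grown with compound for 44 hours at 28 °C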
Dynein cargo inh: inhibitors of GR-EGFP nuclear translocation, primary screen, dynein cargo transport inhibitor project, imaging, high-content, 3617.4 mouse cells; test concentration mostly 20 µM; stimulated with dexamethasone, 1 µM; active compounds read low; z-score, hits read low; 220,000 compounds, 0.47% hits;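 active = plate z-score of nuclear minus cytoplasmic receptor signal below a set negative limit, without overly bright fluorescence or cell loss, cut at about -3.5 in these data, passing the limit was not always enough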;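 note: z-score of nuclear minus cytoplasmic ring GR-EGFP intensity difference per well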
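Also added – dexamethasone, 1.0 µM final · Buffer or medium – tet-free, stripped-serum medium · Schedule – induction 48 h, compound 1 h, agonist 30 min · Detection – formaldehyde fixation, Hoechst nuclear stain, 10x automated fluorescence imaging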
Lmaj promast 1uM: Leishmania major promastigote growth inhibition, confirmation, 1 µM repeat of primary hits | shares compounds with Lmaj promast | L. major promastigote growth, resazurin fluorescence, 48 h | inhibition, % at 1 µM | 1,100 compounds, 13% hits | AID 1258, 2008;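 active = inhibition above about 50% in both repeat tests, limit read from the data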
The depositor's hits bear a star; i = inactive; nt = no result shown; + = active, no number. Hits are enriched below; roughly 9.2% of the tested compounds scored in any of these assays.

SMILES	bCat KO growth	PTEN del growth	Autophagy HCS	Lmaj promast	Dynein cargo inh	Lmaj promast 1uM
Cc1ccc(-c2cc(C(F)F)n3ncc(C(=O)N4CCCCC4c4cccnc4)c3n2)cc1 (stereo not drawn)	nt	nt	i	95*	-0.033	15
CCC(c1nnnn1Cc1ccco1)N(CCN1CCOCC1)Cc1cc2cc(C)ccc2[nH]c1=O (stereo not drawn)	110	101	i	-6	-0.43	nt
NC1=NC2=C(CCCC2)C2(CCCCC2)S1	35	38	i	54*	-0.46	15
CCCCOc1ccc(C(=O)N2CCCCCC2)cc1	97	97	i	1	0.85	nt
CC(C)c1ccc(S(=O)(=O)c2ccc(NN)cc2)cc1	nt	nt	i	97*	0.59	-4
COc1ccc(/C=C/C(=O)c2ccc[nH]2)cc1OC	61	77	i	10	0.3	nt
O=C1CC(c2cc(Br)ccc2F)c2cc3c(cc2N1)CCC3 (stereo not drawn)	10	11	i	1	-0.61	nt
CCOC(=O)c1sc(NC(=O)CCN2CC(C)OC(C)C2)c(C(=O)OCC)c1C (stereo not drawn)	100	105	i	-5	-0.48	nt
CCN(Cc1cnn(C)c1)Cc1nc(C(c2ccccc2)c2ccccc2)no1	nt	nt	i	6	-0.17	nt
O=C(O)c1ccc2c(c1)OCCCO2	nt	nt	nt	nt	0.21	nt
Cc1cc(C=O)c2c(c1)C=CC1(Oc3ccccc3C(=O)N1C)O2 (stereo not drawn)	57	58	i	100*	0.077	-9
Cc1ccc2[nH]c(=O)c(CN(Cc3cccnc3)C(=O)c3ccncc3)cc2c1	46	47	i	-3	-0.21	nt
CCC(C)[C@H](NC(=O)NCCCn1ccnc1)C(=O)OC (stereo partly drawn)	87	103	i	52*	-0.47	-7
CN(C)c1cc(N/N=C/c2ccc(Cl)cc2)nc(N(C)C)n1	nt	nt	i	78*	-0.72	74*
CCN1CC(c2ccccc2)C(c2ccc(Cl)cc2)=N1 (stereo not drawn)	72	81	i	0	0.36	nt
Cc1cccc2sc(NC(=O)c3cccc(S(=O)(=O)N4CCc5ccccc54)c3)nc12	33	28	i	96*	-0.046	-3
Cc1ccc(NNC(=O)C(O)(c2cccc(C(F)(F)F)c2)c2cccc(C(F)(F)F)c2)cc1	23	24	i	70*	-0.78	-9
N#CC(c1ccc(Cl)cc1)c1ccc2c(C(F)(F)F)cc(C(F)(F)F)nc2n1 (stereo not drawn)	0.9*	0.8*	+	100*	1.9	56*
O=C(NNC(=O)c1ccc2c(c1)OCO2)NC1CCCCC1	86	91	i	-5	2	nt
COc1ccc(-c2csc(NC(=O)c3ccccc3NS(=O)(=O)c3ccc(F)c(F)c3)n2)cc1	nt	nt	i	49	1.2	nt
Cc1[nH]c2ccccc2c1C(c1ccncc1)N1CCC(C)CC1 (stereo not drawn)	nt	nt	i	30	-0.8	nt
OCC1CCCCN1C(=S)Nc1cccc(Cl)c1 (stereo not drawn)	nt	nt	i	-1	-0.51	nt
Cc1sc2ncnc(N=Nc3c(O)[nH]c4ccccc34)c2c1C	57	51	i	6	0.033	nt
CC1=NCC(C)c2c1[nH]c1ccccc21 (stereo not drawn)	100	95	i	84*	-0.44	-10
CC(C)NC(=O)/C(C#N)=C/c1ccc(N(C)C)o1	nt	nt	nt	nt	3	nt
SMILES	bCat KO growth	PTEN del growth	Autophagy HCS	Lmaj promast	Dynein cargo inh	Lmaj promast 1uM
CCc1ccc(C2c3[nH]c4ccccc4c3CCN2C(=O)CN2CCN(CC)CC2)cc1 (stereo not drawn)	nt	nt	i	75*	2.1	-10
CN1CCCCc2c1[nH]c1ccccc1c2=O	93	99	i	98*	-0.51	-3
COc1cc(C(C)=O)ccc1OCC(=O)NCC1(N2CCCCC2)CCCCC1	nt	nt	i	-2	-0.7	nt
CC(C)C1Cc2[nH]c(=O)c(C#N)cc2CO1 (stereo not drawn)	nt	nt	nt	nt	0.05	nt
CCCCCCCC1CC(CSC(=N)N)OC1=O (stereo not drawn)	88	90	i	100*	0.29	8
COc1ccc(CN2C(=O)Cc3c2nc(N)c2c(N)nc(N4CCCCC4)c(C#N)c32)cc1	89	92	i	4	0.36	nt
O=C(COC(=O)[C@H](Cc1ccccc1)N1C(=O)c2ccccc2C1=O)Nc1ccc2c(c1)OCO2	106	92	i	99*	-0.38	-11
CCOC(=O)c1ccccc1NC(=O)Cc1sc(-c2cccnc2)nc1-c1ccc(C)cc1	72	60	i	97*	-0.72	-4
Cc1cccc(/C=c2\s/c(=C\C(=O)C(C)(C)C)[nH]c2=O)c1	29	26	i	20	-1	nt
C=CCN(CC=C)C(=O)Nc1cc(OC)ccc1OC	nt	nt	nt	nt	0.36	nt
O=C(CN=C1NS(=O)(=O)c2ccccc21)OCC(=O)c1ccccc1	nt	nt	nt	nt	-0.34	nt
CCc1cc2c(nc1CC)CCN(CC/C(C)=N/OC[C@H]1O[C@H](c3ccccc3)C=C[C@@H]1Oc1ccc(OC)cc1)C2	9	11	i	67*	-1.1	-4
CN1/C(=C\C=N\O)C(C)(C)c2ccccc21	nt	nt	i	7	-0.79	nt
O=C(Nc1nnc(-c2ccc3c(c2)CCCC3)o1)c1ccccc1Cl	27	28	i	12	0.95	nt
CC(=O)NCCNc1ccc([N+](=O)[O-])cn1	101	93	i	62*	-1.4	-16
c1ccc(-c2n[nH]c(-c3ccccn3)n2)nc1	96	105	i	100*	0.68	-9
Cc1ccccc1N1C(S)=C(C#N)C(=O)NC12CCCCC2	84	86	i	51*	0.12	-20
CC(OC(=O)CCc1nc2ccccc2c(=O)[nH]1)C(=O)c1ccc(C(C)(C)C)cc1 (stereo not drawn)	96	89	i	54*	-0.77	-1
O=C1CC(Sc2ncccn2)C(=O)N1c1ccccc1 (stereo not drawn)	114	103	i	3	-1.1	nt
CCCCCCC1CCC(C(=O)NC(CCSC)C(=O)NC(C(=O)OC)C(C)C)CC1 (stereo not drawn)	14	18	i	5	0.53	nt
Cc1ccc(Oc2ccc(S(=O)(=O)N3CCOCC3)cc2C(N)=O)c(-n2nc3ccccc3n2)c1	15	10	i	54*	-0.018	-8
CNC(=S)/N=C/NOCc1ccc(Cl)cc1Cl	nt	nt	+	58*	0.58	15

Source: PubChem BioAssay (several laboratories)
